From ChEMBL document CHEMBL1141337, “The berkeleyacetals, three meroterpenes from a deep water acid mine waste Penicillium” (J Nat Prod, 2007)
The source made the active and inactive calls. The rule behind the calls is not given here.

Assays:
Caspase-1 (Homo sapiens) = target: T1, Caspase-1 (Homo sapiens) (UniProt P29466); assay: Inhibition of caspase 1
T1 sequence (whole entry): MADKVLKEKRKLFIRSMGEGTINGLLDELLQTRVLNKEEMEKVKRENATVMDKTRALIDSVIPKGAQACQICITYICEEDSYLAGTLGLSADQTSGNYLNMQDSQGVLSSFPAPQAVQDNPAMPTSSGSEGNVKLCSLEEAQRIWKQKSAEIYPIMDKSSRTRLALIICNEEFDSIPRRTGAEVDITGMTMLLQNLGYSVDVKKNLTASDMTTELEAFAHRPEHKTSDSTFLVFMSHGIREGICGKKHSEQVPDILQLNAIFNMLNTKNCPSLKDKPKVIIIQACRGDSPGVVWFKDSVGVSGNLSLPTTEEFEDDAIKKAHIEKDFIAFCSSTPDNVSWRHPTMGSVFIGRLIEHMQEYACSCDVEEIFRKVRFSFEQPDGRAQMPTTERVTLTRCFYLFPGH

[1] = target: Stromelysin-1 (Homo sapiens) (UniProt P08254); assay: Inhibition of MMP3
Stromelysin-1 (Homo sapiens), sequence (P08254 100-477 limits assumed): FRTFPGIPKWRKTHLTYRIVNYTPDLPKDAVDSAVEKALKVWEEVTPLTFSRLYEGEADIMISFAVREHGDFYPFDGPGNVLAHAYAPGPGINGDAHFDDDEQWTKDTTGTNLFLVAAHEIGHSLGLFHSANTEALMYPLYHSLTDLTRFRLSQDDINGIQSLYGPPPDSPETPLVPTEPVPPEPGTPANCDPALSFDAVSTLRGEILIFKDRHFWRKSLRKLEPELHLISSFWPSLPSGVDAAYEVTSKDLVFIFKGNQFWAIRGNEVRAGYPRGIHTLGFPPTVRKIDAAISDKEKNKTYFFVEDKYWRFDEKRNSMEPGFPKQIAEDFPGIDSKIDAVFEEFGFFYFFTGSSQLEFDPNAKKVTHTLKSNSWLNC

NCI-H460 = assay: Growth inhibition of human NCI-H460 cells; format: functional, cell-based
In short: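 Run by the NCI Developmental Therapeutics Program human cancer cell line screen in its single-dose–response format.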

SMILES	Activity (Caspase-1 (Homo sapiens))	Activity [1]	Activity (NCI-H460)
COC(=O)[C@]12C(=O)[C@H](C)O[C@@H]3OC(=O)[C@](C)(C[C@H]4C(C)=C5CC(=O)OC(C)(C)C5=CC[C@@]41C)[C@@H]32	Active	Active	–
C=C1[C@@]2(C)C[C@H]3C(C)=C4CC(=O)OC(C)(C)C4=CC[C@]3(C)[C@]1(C(=O)OC)C(=O)[C@@](C)(O)C2=O	Active	Active	Active
C[C@@H]1O[C@@H]2OC(=O)[C@]3(C)C[C@@H]4[C@](C)(C(=O)C=C5C(=CC(=O)OC5(C)C)[C@@]45CO5)[C@H](C1=O)[C@H]23	Active	Active	Active
COC(=O)[C@]12C(=O)[C@H](C)O[C@@H]3OC(=O)[C@](C)(C[C@H]4[C@]5(CO5)C5=CC(=O)OC(C)(C)C5=CC[C@@]41C)[C@@H]32	Active	Active	–
C=C1[C@@]2(C)C[C@H]3[C@@]4(C)C(=CC[C@]3(C)[C@]1(C(=O)OC)C(=O)[C@@](C)(O)C2=O)C(C)(C)C(=O)C[C@H]4O	Active	Active	–
